Laboratory results taken from ChEMBL document CHEMBL1153363, “Structure-activity relationships for a series of quinoline-based compounds active against replicating and nonreplicating Mycobacterium tuberculosis” (J Med Chem, 2009).
Values after ≈ are worked out from the molar mass of the structure shown.

Key:
[1] = tested on: Mycobacterium tuberculosis; assay: Antitubercular activity against replicating form of Mycobacterium tuberculosis H37Rv ATCC 27294 after 7 days by microplate alamar blue assay; assay type: functional; details: 168 h
Procedure, shortened: (§1)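 12.8 mM DMSO stocks; two-fold dilutions in Middlebrook 7H12 broth, final 128 to 0.5 µM. Inoculum 2 × 10⁵ cfu/mL, 37 °C. On day 7, Tween 80 plus Alamar Blue added; fluorescence read (ex 530/em 590 nm) after 16-24 h more. MIC = lowest concentration giving ≥90% fluorescence drop versus bacteria-only controls; mean of two runs. RMP and INH positive controls.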

Vero = assay: Cytotoxicity against african green monkey Vero cells after 72 hrs by Cell titer assay; assay type: cell-based, Chlorocebus sabaeus
Procedure, shortened: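 Vero CCL-81 cells, log phase. Samples from 12.8 mM DMSO stocks in geometric 3-fold dilutions in MEM with 10% FBS, 25 mM HEPES, 0.2% NaHCO₃ and 2 mM glutamine; DMSO ≤1% v/v final. Run in duplicate, 72 h at 37 °C, 5% CO₂. Viability by CellTiter 96 aqueous assay, absorbance 490 nm; IC50 from curve fitting.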

[2] = tested on: Mycobacterium tuberculosis; assay: Antitubercular activity against non replicating persistent form of Mycobacterium tuberculosis H37Rv ATCC 27294 after 10 days by LORA; assay type: functional; details: 240 h
Procedure, shortened: (§2)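 Recombinant H37Rv (pFCA-luxAB, V. harveyi luciferase, acetamidase promoter), low-oxygen adapted in fermentor, washed in PBS, stored at -80 °C. About 10⁵ cfu/mL of thawed cells exposed to two-fold serial dilutions in 7H12, 10 days anaerobic at 37 °C. Luminescence read after 28 h aerobic recovery (5% CO₂). MIC = lowest concentration preventing recovery (90% reduction versus untreated), read graphically.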

[3] = tested on: Mycobacterium tuberculosis; assay: Antitubercular activity against replicating form of Mycobacterium tuberculosis; assay type: functional; procedure, shortened: as §1
[4] = tested on: Mycobacterium tuberculosis; assay: Antitubercular activity against non replicating persistent form of Mycobacterium tuberculosis; assay type: functional; procedure, shortened: as §2
[5] = tested on: Mycobacterium tuberculosis; assay: Ratio of MIC for non replicating persistent form of Mycobacterium tuberculosis H37Rv ATCC 27294 by LORA to MIC for replicating form of Mycobacterium tuberculosis H37Rv ATCC 27294 by microplate alamar blue assay; assay type: functional
[6] = tested on: Mycobacterium tuberculosis; assay: Antitubercular activity against Mycobacterium tuberculosis; assay type: functional; procedure, shortened: as §1
[7] = Chlorocebus sabaeus, Vero, 72 h

Compound	MIC [1]	IC50 (Vero; [7])	MIC [2]	also measured
CCOC(=O)c1ccc(COc2cc(C(F)(F)F)nc3c(C(F)(F)F)cccc23)o1	> 128 µM	118 µM		
CCOC(=O)c1nc(COc2cc(C(F)(F)F)nc3c(C(F)(F)F)cccc23)cs1	16.5 µM (≈ 7.43 µg/mL)	> 128 µM		
CCOC(=O)c1cc(CCOc2cc(C(F)(F)F)nc3c(C(F)(F)F)cccc23)on1	3.4 µM (≈ 1.52 µg/mL)	> 128 µM	9.9 µM (≈ 4.44 µg/mL)	
CCOC(=O)c1cc(COc2ccnc3c(C(F)(F)F)cccc23)on1	10.6 µM (≈ 3.88 µg/mL)	> 128 µM	56.6 µM (≈ 20.7 µg/mL)	
CCOC(=O)c1cccc(COc2cc(C(F)(F)F)nc3c(C(F)(F)F)cccc23)n1	> 128 µM			
CCOC(=O)c1cc(COc2cc(C(F)(F)F)nc3cc(C(F)(F)F)cc(C(F)(F)F)c23)on1	0.77 µM (≈ 0.387 µg/mL)	> 128 µM	10 µM (≈ 5.02 µg/mL)	
CCOC(=O)c1cc(COc2cc(C(F)(F)F)nc3c(F)ccc(F)c23)on1	41.2 µM (≈ 16.6 µg/mL)		52.8 µM (≈ 21.2 µg/mL)	
CCOC(=O)c1cc(Cn2ccc(=O)c3ccc(C(F)(F)F)cc32)on1	> 128 µM			
FC(F)(F)c1cc(OCc2nnn[nH]2)c2cccc(C(F)(F)F)c2n1	> 128 µM			
CCOC(=O)c1cc(COc2cc(C(F)(F)F)nc3cccc(C(F)(F)F)c23)on1	3.8 µM (≈ 1.65 µg/mL)	> 128 µM		
CCOC(=O)C1=NOC(COc2cc(C(F)(F)F)nc3c(C(F)(F)F)cccc23)C1 (configuration not stated)	22.2 µM (≈ 9.69 µg/mL)	> 128 µM		
CN[C@@H]1[C@H](O[C@H]2[C@H](O[C@H]3[C@H](O)[C@@H](O)[C@H](N=C(N)N)[C@@H](O)[C@@H]3N=C(N)N)O[C@@H](C)[C@]2(O)C=O)O[C@@H](CO)[C@H](O)[C@H]1O [STREPTOMYCIN]	0.3 µM (≈ 0.174 µg/mL)			
CCC(=O)c1cc(COc2cc(C(F)(F)F)nc3c(C(F)(F)F)cccc23)on1	27.4 µM (≈ 11.5 µg/mL)	64.9 µM		
CCOC(=O)c1cc(COc2cc(C(F)(F)F)nc3c(C(F)(F)F)cccc23)on1	0.9 µM (≈ 0.391 µg/mL)	> 128 µM	12.2 µM (≈ 5.3 µg/mL)	MIC [3]: 0.9 µM (≈ 0.391 µg/mL); MIC [4]: 12.2 µM (≈ 5.3 µg/mL)
CO[C@H]1/C=C/O[C@@]2(C)Oc3c(C)c(O)c4c(O)c(c(/C=N/N5CCN(C)CC5)c(O)c4c3C2=O)NC(=O)/C(C)=C\C=C\[C@H](C)[C@H](O)[C@@H](C)[C@@H](O)[C@@H](C)[C@H](OC(C)=O)[C@@H]1C [RIFAMPIN]	0.1 µM (≈ 0.0823 µg/mL)	127 µM	1.9 µM (≈ 1.56 µg/mL)	IC50 (Vero; vero): 127 µM
CCOC(=O)c1ccc(COc2cc(C(F)(F)F)nc3c(C(F)(F)F)cccc23)cc1	> 128 µM	> 128 µM		
CCOC(=O)c1cc(COc2cc(C(F)(F)F)nc3cc(C(F)(F)F)ccc23)on1	1.3 µM (≈ 0.565 µg/mL)	> 128 µM		
CCOC(=O)c1cc(COc2ccnc3cc(C(F)(F)F)ccc23)on1	3.3 µM (≈ 1.21 µg/mL)		81.9 µM (≈ 30 µg/mL)	Ratio [5]: 25

Compound	MIC [1]	IC50 (Vero; [7])	MIC [2]	also measured
CCOC(=O)c1cc(COc2cc(C(F)(F)F)nc3c(C)cccc23)on1	1.8 µM (≈ 0.685 µg/mL)	> 128 µM	10.4 µM (≈ 3.96 µg/mL)	
NNC(=O)c1ccncc1 [ISONIAZID]	0.5 µM (≈ 0.0686 µg/mL)	> 128 µM	> 128 µM	
CCOC(=O)c1cc(COc2cc(C(F)(F)F)nc3c(C(F)(F)F)cc(OC)cc23)on1	66.1 µM (≈ 30.7 µg/mL)	> 128 µM		
O=[N+]([O-])c1ccc(COc2cc(C(F)(F)F)nc3c(C(F)(F)F)cccc23)o1	6.3 µM (≈ 2.56 µg/mL)	15.4 µM		
CCOC(=O)c1cc(COc2cc(C(F)(F)F)nc3ccc(C(F)(F)F)cc23)on1	3.7 µM (≈ 1.61 µg/mL)	> 128 µM	7.6 µM (≈ 3.3 µg/mL)	Ratio [5]: 2
CCOC(=O)c1cc(COc2cc(C(F)(F)F)nc3c(Cl)cccc23)on1	62.9 µM (≈ 25.2 µg/mL)		49.3 µM (≈ 19.8 µg/mL)	
CCOC(=O)c1cc(COc2cc(C(F)(F)F)nc3cc(Cl)cc(Cl)c23)on1	1.9 µM (≈ 0.827 µg/mL)	> 128 µM	3.7 µM (≈ 1.61 µg/mL)	
CCOC(=O)c1cc(COc2ccnc3ccccc23)on1	25.1 µM (≈ 7.49 µg/mL)	> 128 µM	13.2 µM (≈ 3.94 µg/mL)	
CCOC(=O)c1cc(COc2cc(C(F)(F)F)nc3c(F)cc(F)cc23)on1	14.6 µM (≈ 5.87 µg/mL)			
CCOC(=O)c1cc(COc2cc(C(F)(F)F)nc3c(F)cccc23)on1	11.3 µM (≈ 4.34 µg/mL)	> 128 µM	39 µM (≈ 15 µg/mL)	
CCOC(=O)c1cc(COc2cc(C(F)(F)F)nc3ccccc23)on1	3.2 µM (≈ 1.17 µg/mL)	> 128 µM	25.1 µM (≈ 9.19 µg/mL)	
CCOC(=O)c1cc(COc2cc(C(=O)OCC)nc3ccccc23)on1	7.9 µM (≈ 2.93 µg/mL)	> 128 µM	15.7 µM (≈ 5.81 µg/mL)	
CCOC(=O)c1cc(COc2cc(C(F)(F)F)nc3c(C(F)(F)F)cccc23)no1	3.6 µM (≈ 1.56 µg/mL)	> 128 µM		
CCOC(=O)c1cc(COc2cc(C(F)(F)F)nc3c(OC(F)(F)F)cccc23)on1	2.6 µM (≈ 1.17 µg/mL)	> 128 µM	7 µM (≈ 3.15 µg/mL)	
CCOC(=O)c1coc(COc2cc(C(F)(F)F)nc3c(C(F)(F)F)cccc23)n1	> 128 µM			
CCOC(=O)c1cc(COc2ccnc3cc(Cl)ccc23)on1	3.8 µM (≈ 1.26 µg/mL)	> 128 µM	99.7 µM (≈ 33.2 µg/mL)	Ratio [5]: 25
OC(c1cc(C(F)(F)F)nc2c(C(F)(F)F)cccc12)C1CCCCN1 (configuration not stated) [MEFLOQUINE]				MIC [6]: 13 µM (≈ 4.92 µg/mL)
CCOC(=O)c1cc(-c2cccc(Oc3cc(C(F)(F)F)nc4ccccc34)c2)on1	0.95 µM (≈ 0.407 µg/mL)	> 128 µM	3.7 µM (≈ 1.58 µg/mL)	
